Series [1] deals with Orotidine 5'-phosphate decarboxylase (Methanobacterium thermoautotrophicum, UniProt O26232). Nature of the series: Reversible inhibition of Methanobacterium thermoautotrophicum ODCase. Details: species or system Methanothermobacter thermautotrophicus. In short, it runs like this:
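Inhibitor levels span 0-1.0 µM up to 0-4.0 mM depending on compound. Rates from heat flow fitted to a competitive model for Ki; experiments in triplicate.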

In series [2] the target is T1, Uridine 5'-monophosphate synthase (Homo sapiens, UniProt P11172).
T1 sequence (P11172 whole entry): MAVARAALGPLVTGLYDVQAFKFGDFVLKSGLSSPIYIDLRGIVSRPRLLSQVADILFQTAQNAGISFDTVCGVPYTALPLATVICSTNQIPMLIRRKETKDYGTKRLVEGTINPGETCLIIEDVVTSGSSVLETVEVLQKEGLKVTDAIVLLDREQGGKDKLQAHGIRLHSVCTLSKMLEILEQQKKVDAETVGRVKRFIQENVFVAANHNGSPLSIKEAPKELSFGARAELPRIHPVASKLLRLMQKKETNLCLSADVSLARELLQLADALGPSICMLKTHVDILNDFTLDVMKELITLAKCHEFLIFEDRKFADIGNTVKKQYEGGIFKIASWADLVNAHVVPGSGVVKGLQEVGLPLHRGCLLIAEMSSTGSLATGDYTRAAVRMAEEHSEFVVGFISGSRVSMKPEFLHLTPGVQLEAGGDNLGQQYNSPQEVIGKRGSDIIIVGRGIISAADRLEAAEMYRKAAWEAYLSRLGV
Nature of the series: Reversible inhibition of human ODCase. In short, it runs like this:
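Human ODCase at 60 nM in 50 mM Tris, 1 mM DTT, assayed by ITC at 37 °C. Enzyme mixed with inhibitor (stocks in 50 mM Tris pH 7.5) and the reaction started with OMP, 15 or 20 µM final. Inhibitor ranges from 0-1.0 µM up to 0-500 µM. Ki from direct fit of decarboxylation rates; triplicates.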

Series [3] has as its system Methanothermobacter thermautotrophicus. Nature of the series: (§1) Irreversible inhibition of Methanobacterium thermoautotrophicum ODCase.
A short description of series [4]: as §1. Details: species or system Methanothermobacter thermautotrophicus.
Series [5] addresses T1, Uridine 5'-monophosphate synthase. Nature of the series: (§2) Irreversible inhibition of human ODCase.
The target of series [6] is T2, Uridine 5'-monophosphate synthase (Homo sapiens) (UniProt P11172).
T2 sequence (whole entry): T1 sequence (P11172 whole entry)
The description is as §2.

Series [7] relates to OCI-Ly7. Nature of the series: Induction of apoptosis in human OCI-LY7 cells 4 uM by […]/propidium iodide staining assay. The format is functional, cell-based. A digest of the protocol: (§3)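 Cells seeded in duplicate at 10^5 cells/mL; inhibitors added straight after seeding at 4 µM final, water in control wells. Cells harvested every 24 h, washed in PBS, stained with Annexin V/propidium iodide (1:200) and analysed by FACS; apoptotic cells scored as Annexin V+/PI-, necrotic as Annexin V+/PI+.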

A short description of series [8]: Cytotoxicity against human CCD-967 cells up to 4 uM after 3 days by WST1 assay. The format is cell-based. To be noted: ccd-967, 72 h. In short, it runs like this: (§4)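 Cells grown in Iscove's MDM with 5% FCS, 50 µM 2-mercaptoethanol and antibiotics, kept subconfluent if adherent. Seeded in triplicate at 10^4 cells/100 µL with compounds (in water) added at once, 0 to 100 µM final. WST.1 formazan read at 440 nm on day 3; IC50 from OD versus concentration.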

Series [9] is described as follows: Antitumor activity against human OCI-My 2 cells after 3 days by WST1 assay. To be noted: 72 h. The series is classed as functional, cell-based. A digest of the protocol:
(§5)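 Cell lines grown in Iscove's MDM with 5% FCS, 50 µM 2-mercaptoethanol, penicillin and streptomycin; suspension lines kept at 0.5-1.5 × 10^6 cells/mL, adherent lines subconfluent. Cells seeded in triplicate at 10^4 cells/100 µL. Compounds were dissolved in water and added immediately at 0 to 100 µM final. WST.1 read at 440 nm on day 3; IC50 taken from OD versus concentration plots.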

A short description of series [10]: Antitumor activity against human OCI-AML1 cells after 3 days by WST1 assay. As to conditions: ML1, 72 h. The series is classed as functional, cell-based. In short, it runs like this: as §5
Background: Formazan colour is commonly taken as a measure of viable cells.

The nature of series [11]: Antitumor activity against human MDA468 cells after 3 days by WST1 assay. The format is functional, cell-based. To be noted: MDA-MB-468, 72 h. In short, it runs like this: as §5
The test system of series [12] is MCF7. As to the kind of experiment: Antitumor activity against human MCF7 cells after 3 days by WST1 assay. The format is functional, cell-based. As to conditions: MCF7, 72 h. In short, it runs like this:
as §5

The nature of series [13]: Antitumor activity against human LOX cells after 3 days by WST1 assay. To be noted: 72 h. The series is classed as functional, cell-based. A digest of the protocol:
as §5

Series [14] has as its system Hs-578T. Nature of the series: Antitumor activity against human Hs 578T cells up to 4 uM after 3 days by WST1 assay. The series is classed as functional, cell-based. A digest of the protocol: as §5
Series [15] concerns SKW3. Nature of the series: Induction of apoptosis in human SKW3 cells at 4 uM by annexin V/propidium iodide staining assay.
The species named for series [16] is Homo sapiens. Nature of the series: Induction of apoptosis in human OCI-My 2 cells 4 uM by […]/propidium iodide staining assay. The format is functional, cell-based. A digest of the protocol: as §3
Series [17] deals with OVCAR-4. Nature of the series: Antitumor activity against human OVCAR4 cells after 3 days by WST1 assay. The series is classed as functional, cell-based. As to conditions: OVCAR-4, 72 h. In short, it runs like this: as §5
Series [18] has as its system T47D. As to the kind of experiment: Antitumor activity against human T47D cells up to 4 uM after 3 days by WST1 assay. The series is classed as functional, cell-based. In short, it runs like this: as §5
In series [19] the test system is COLO 205. As to the kind of experiment: Antitumor activity against human COLO205 cells after 3 days by WST1 assay. The series is classed as functional, cell-based. As to conditions: COLO 205, 72 h. A digest of the protocol:
as §5

Series [20] deals with PBMC. As to the kind of experiment: Cytotoxicity against human PBMC cells by WST1 assay. The series is classed as cell-based. A digest of the protocol:
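Donor PBMCs isolated on Ficoll-Hypaque from blood diluted 1:1 in PBS, washed twice in PBS and stimulated with 3 µg/mL concanavalin A. Seeded in triplicate at 10^5 cells/100 µL; compounds in water added immediately, 0-100 µM final. WST.1 absorbance at 440 nm on day 3; IC50 from OD versus concentration plots.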

The nature of series [21]: Antitumor activity against human SKW3 cells after 3 days by WST1 assay. To be noted: SKW3, 72 h. The series is classed as functional, cell-based. In short, it runs like this:
as §5

For series [22], the system named is OCI-AML2. As to the kind of experiment: Antitumor activity against human OCI-AML2 cells after 3 days by WST1 assay. The format is functional, cell-based. As to conditions: OCI-AML2, 72 h. A digest of the protocol: as §5
Series [23] relates to SNB-19. Nature of the series: Antitumor activity against human SNB19 cells up to 4 uM after 3 days by WST1 assay. The series is classed as functional, cell-based. A digest of the protocol: as §5
Series [24] can be described thus: Antitumor activity against human OCI-LY7 cells after 3 days by WST1 assay. The format is functional, cell-based. As to conditions: OCI-Ly7, 72 h. A digest of the protocol:
as §5

For series [25], the system named is ML1. Nature of the series: Induction of apoptosis in human OCI-AML1 cells by […]/propidium iodide staining assay. The series is classed as functional, cell-based. In short, it runs like this:
as §3

Series [26] deals with PC-3. Nature of the series: Antitumor activity against human PC3 cells up to 50 uM after 3 days by WST1 assay. The series is classed as functional, cell-based. A digest of the protocol: as §5
In series [27] the test system is Hs-578T. Nature of the series: Antitumor activity against human Hs 578T cells up to 50 uM after 3 days by WST1 assay. The series is classed as functional, cell-based. In short, it runs like this: as §5
Series [28] is described as follows: Cytotoxicity against human CCD-967 cells up to 50 uM after 3 days by WST1 assay. The format is cell-based. As to conditions: ccd-967, 72 h. In short, it runs like this: as §4
For series [29], the system named is SNB-19. Nature of the series: Antitumor activity against human SNB19 cells up to 50 uM after 3 days by WST1 assay. The series is classed as functional, cell-based. A digest of the protocol: as §5
Series [30] deals with T47D. As to the kind of experiment: Antitumor activity against human T47D cells up to 50 uM after 3 days by WST1 assay. The format is functional, cell-based. A digest of the protocol: as §5

Activity calls are given as the source filed them. The rule behind the calls is not given here.

Orotidine 5'-phosphate decarboxylase, sequence (O26232 whole entry): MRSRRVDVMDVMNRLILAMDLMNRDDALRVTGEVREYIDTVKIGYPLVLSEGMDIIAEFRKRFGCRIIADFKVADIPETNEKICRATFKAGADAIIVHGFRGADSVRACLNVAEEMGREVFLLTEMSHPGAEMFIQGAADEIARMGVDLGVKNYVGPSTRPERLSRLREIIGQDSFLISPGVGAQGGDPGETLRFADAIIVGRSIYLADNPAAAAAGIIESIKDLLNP

For `Nc1c(F)c(=O)[nH]c(=O)n1[C@@H]1O[C@H](COP(=O)(O)O)[C@@H](O)[C@H]1O`, the Ki in [1] amounted to 11400 nM; in series [2], 16600 nM.
As to `[N-]=[N+]=Nc1cc(=O)[nH]c(=O)n1[C@@H]1O[C@H](COP(=O)(O)O)[C@@H](O)[C@H]1O`, the Ki in series [1] is 200 nM; in series [4] it was 600 nM. Further, in series [3], the Kinact was 61.2 h⁻¹.
Consider `O=c1[nH]c(=O)n([C@@H]2O[C@H](COP(=O)(O)O)[C@@H](O)[C@H]2O)c(I)c1F`, for which, in series [5], the Ki was 1100 nM. This molecule also registered a Kinact in series [6] of 158 h⁻¹.
Turning to `O=c1[nH]c(=O)n([C@@H]2O[C@H](COP(=O)(O)O)[C@@H](O)[C@H]2O)cc1F`, the Ki in [1] is 645000 nM; in series [2] it was 98000 nM.
One may read the IC50 as the concentration at which inhibition is half-maximal. Read a high IC50 as lower potency. On to `Nc1c(F)c(=O)[nH]c(=O)n1[C@@H]1O[C@H](CO)[C@@H](O)[C@H]1O`, for which the outcome in [7], in series [15], in series [16] and in series [25] was Active. Besides, the Activity result in series [8] was “Not Active”. Moreover, the IC50 was 900 nM in series [9]; 700 nM in series [10]; 2600 nM in series [11]; 1400 nM in [12]; 3400 nM in series [13]; 2000 nM in series [17]. Further, the half-inhibitory concentration (IC50) was 3300 nM in series [19]; above 10000 nM in [20]; 600 nM in series [21]; 900 nM in series [22]; 1300 nM in [24]. In addition, the result in [14], in series [18] and in series [23] was inactive.
Regarding `[N-]=[N+]=Nc1c(F)c(=O)[nH]c(=O)n1[C@@H]1O[C@H](COP(=O)(O)O)[C@@H](O)[C@H]1O`, the Ki was found to be 18200 nM in series [5] and 360 nM in [1]. The Kinact in series [6] amounted to 41 h⁻¹.
Take `CCc1c(F)c(=O)[nH]c(=O)n1[C@@H]1O[C@H](COP(=O)(O)O)[C@@H](O)[C@H]1O`: the Ki came to 29000 nM in series [1] and 350 nM in [2].
Take `O=Cc1c(F)c(=O)[nH]c(=O)n1[C@@H]1O[C@H](CO)[C@@H](O)[C@H]1O`: the outcome in series [26], in series [27], in series [29] and in series [30] was inactive. The outcome in series [7], in series [15], in series [16] and in [25] was Active. Besides, the IC50 in [9] was 400 nM; in [10], 300 nM; in series [11] it was 1900 nM; in series [12] it was 23700 nM; in series [13], 400 nM; in series [21], 300 nM. The IC50 in [22] amounted to 700 nM; in series [24] it was 600 nM. In addition, in series [28], the Activity entry is listed as “Not Active”.
As for `[N-]=[N+]=Nc1c(F)c(=O)[nH]c(=O)n1[C@@H]1O[C@H](CO)[C@@H](O)[C@H]1O`, the outcome in [7], in series [15], in series [16] and in series [25] was Active. Also, in series [8], the Activity result is “Not Active”. In addition, the IC50 in [9] amounted to 600 nM; in series [10] it was 600 nM; in [11], 1800 nM; in [12], 1000 nM; in series [13], 2300 nM; in [17], 1500 nM. Moreover, the IC50 in series [19] was 3800 nM; in series [20], above 10000 nM; in series [21] it was 400 nM; in [22] it was 700 nM; in series [24], 700 nM. Further, the outcome in series [14], in series [18] and in series [23] was inactive.

(Values after ChEMBL document CHEMBL1152809, “Structure-activity relationships of orotidine-5'-monophosphate decarboxylase inhibitors as anticancer agents” (J Med Chem, 2009).)
